CAL PDZ FP-1 – inhibitors of human CAL PDZ peptide binding; Q9HD26; purified CAL PDZ, TMR-peptide fluorescence polarization, 1 h; inhibition, % at 20 µM; hit rate 0.02% among 330,000;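 active = highest replicate inhibition of at least 40%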
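Assay system – tagged CAL PDZ protein CerCALP, purified · Timing – 1 h at RT · Compound – single point, 20 µM · Measured by – fluorescence polarization from S- and P-plane intensities, G-factor corrected · Evaluation – inhibition from polarization loss · Probe or stimulus – TMR reporter peptide T*-PRC34 · Buffer or medium – pH 7.4 phosphate-saline buffer, reducing agent, detergent, IgG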
PDI inh – inhibitors of human protein disulfide isomerase; inhibition, % at 10 µM; hit rate 0.052% among 350,000; PDI insulin aggregation turbidity, A650, 90 min; AID 588391; P07237;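 active = mean inhibition across replicates of 30% or more, whatever share of single replicates reach that level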
Target sequence (P07237 whole entry, looked up): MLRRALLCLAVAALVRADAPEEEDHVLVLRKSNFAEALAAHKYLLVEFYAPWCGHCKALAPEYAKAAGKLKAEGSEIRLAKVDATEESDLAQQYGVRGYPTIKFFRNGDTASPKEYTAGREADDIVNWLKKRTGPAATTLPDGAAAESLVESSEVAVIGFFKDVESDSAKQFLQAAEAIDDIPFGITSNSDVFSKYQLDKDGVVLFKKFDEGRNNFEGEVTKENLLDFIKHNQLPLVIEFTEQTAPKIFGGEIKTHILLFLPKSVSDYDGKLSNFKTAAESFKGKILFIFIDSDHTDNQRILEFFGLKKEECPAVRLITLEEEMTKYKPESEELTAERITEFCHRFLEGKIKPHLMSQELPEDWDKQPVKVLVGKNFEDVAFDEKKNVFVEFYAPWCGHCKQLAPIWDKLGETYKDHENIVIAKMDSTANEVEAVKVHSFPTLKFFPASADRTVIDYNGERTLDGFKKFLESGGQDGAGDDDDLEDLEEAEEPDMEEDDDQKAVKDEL
RAD54 branch – blocks human RAD54 Holliday junction branch migration | hit rate 0.14% among 360,000 | FAM/BHQ fluorescence | inhibition, % at 10.4 µM;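 active = mean normalized replicate activity at least 40 and at least half of replicates scoring 40 or more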;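 note: inhibitors cause a drop in the FAM fluorescence signal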
RAD52 inh – inhibitors of human RAD52 DNA annealing; P43351; recombinant RAD52 DNA annealing, FRET fluorescence; inhibition, % at 18.7 µM; hit rate 0.46% among 360,000; AID 651710;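 active = every replicate showing at least 50% inhibition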
CAL PDZ FP-2 – inhibitors of human CAL PDZ peptide binding; hit rate 0.92% among 300,000; purified CAL PDZ, TMR-peptide fluorescence polarization, 1 h; inhibition, % at 24.9 µM; Q9HD26;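 active = mean inhibition of at least 30% with at least half of replicates also reaching 30%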
ERp5 inh – inhibitors of human ERp5; Q15084; hit rate 0.05% among 350,000; inhibition, % at 9.99 µM; AID 651711; ERp5 insulin aggregation, absorbance 650 nm, 90 min;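 active = mean replicate inhibition above about 25%, with every replicate also reaching it, limit read from the data, passing the limit was not always enough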
A number is an active result; . = inactive; / = not tested or not shown. Only some compounds are listed: those with a hit (about 1% of all), similar ones and a draw of the others.

SMILES | CAL PDZ FP-1 | PDI inh | RAD54 branch | RAD52 inh | CAL PDZ FP-2 | ERp5 inh
C[C@@H]1O[C@@H](O[C@H]2[C@H](O)[C@@H](O)[C@H](Oc3c(-c4ccc(O)c(O)c4)oc4cc(O)cc(O)c4c3=O)O[C@@H]2CO)[C@H](O)[C@H](O)[C@H]1O | . | 67 | . | . | . | .
Cc1cccc(C(=O)Nc2sc(-c3ccccc3)cc2C(=O)O)c1 | . | . | . | . | 43 | .
O=C(NC1CCCCC1)c1ccc(CS(=O)(=O)c2ccc(Cl)cc2)o1 | . | . | . | . | . | .
CN(C(=O)c1ccccc1)C1(C)CCS(=O)(=O)C1 (centres undefined) | . | . | . | / | . | /
C[C@H]1CCCCO[C@H](CN(C)Cc2ccc3c(c2)OCO3)[C@@H](C)CN([C@@H](C)CO)C(=O)c2cc(NC(=O)Nc3ccccc3)ccc2O1 | / | / | . | 56.3 | / | .
C#CCOCCOCCOCCNc1nc(N2CCN(C(=O)CCCCCCCCCCNC(=O)[C@@H](CCC(=O)O)n3cc(CCCCCN)nn3)CC2)nc(N2CCN(C(=O)CCCCCCCCCCNC(=O)[C@H](CO)n3cc(CCCCCN)nn3)CC2)n1 | . | . | . | / | . | /
O=C(COc1ncnc2sccc12)Nc1ccc2c(c1)OCCO2 | . | . | . | / | 44 | /
CCC/C=N/NC(=O)c1cccc(Br)c1 | . | . | / | . | 86.3 | .
CN(C)C(=O)c1cccc(-c2cnc3c(NC=O)cc(-c4cccc(F)c4)cn23)c1 | / | . | . | . | / | .
COc1ccc(NS(=O)(=O)c2ccc(O)c(C(=O)OCC(=O)N3CC(C)OC(C)C3)c2)cc1 (centres undefined) | . | . | . | / | / | /
O=C(Nc1ccc(Cl)cn1)Nc1ccc(Cl)cn1 | . | . | / | . | 47 | .
CCC(=O)N(C)C[C@H]1Oc2cc(C#CC3CC3)ccc2S(=O)(=O)N([C@H](C)CO)C[C@@H]1C | / | / | . | . | / | .
CCCC(O)(CCN1CCOCC1)c1ccc(Cl)cc1 (centres undefined) | . | . | . | . | 41 | .
COc1ccccc1CN1[C@H](CO)[C@@H]2c3ccccc3N(C(=O)C3CCC3)C[C@@H]21 | / | / | . | . | / | .
C[C@@H]1CN([C@H](C)CO)C(=O)Cc2cc(NC(=O)Nc3cccc4ccccc34)ccc2O[C@H]1CN(C)C(=O)NC1CCCCC1 | / | / | . | . | / | .
COc1ccccc1CNc1nc(NCc2ccccc2OC)c2sccc2n1 | / | . | . | . | / | .
COCC(=O)Nc1ccc2c(c1)OC[C@@H](C)N(C(=O)C1CCCC1)C[C@H](C)[C@@H](OC)CN(C)C2=O | / | / | . | / | / | /
O=C(Nc1cccc(C(=O)N2CCCCC2)c1)C1CC1 | . | . | . | . | 80.9 | .
CCC(=O)Nc1ccc2c(c1)C(=O)N(C)C[C@@H](OC)[C@@H](C)CN(Cc1ccccc1C(=O)O)[C@@H](C)CO2 | / | / | . | . | / | .
CCC(=O)N1CCc2cc(S(=O)(=O)NCCC(=O)NCc3ccc(F)cc3)ccc21 | . | . | . | . | 37.0 | .
CCCCCCn1cc(C(=O)O)c(=O)c2cc(F)c(N3CCN(C)CC3)cc21 | . | . | . | / | 30.4 | /
N#C[C@@H]1[C@H](c2ccccc2C2=CCCC2)[C@H](CO)N1C(=O)NC1CCCCC1 | / | / | / | . | / | .
CN(C)C(=O)[C@@H]1[C@@H](CO)[C@@H]2Cn3c(ccc(C4=CCCCC4)c3=O)[C@H]1N2C | / | / | . | 72 | / | .
C[C@@H]1CCCCO[C@H](CN(C)C(=O)NC2CCCCC2)[C@H](C)CN([C@@H](C)CO)C(=O)c2cc(NC(=O)Nc3ccc4c(c3)OCO4)ccc2O1 | / | / | . | . | / | .
O=C(COC(=O)c1ccc([N+](=O)[O-])o1)NC1CCCCC1 | . | . | . | . | . | .
SMILES | CAL PDZ FP-1 | PDI inh | RAD54 branch | RAD52 inh | CAL PDZ FP-2 | ERp5 inh
CN1CCN(c2ccc(CNC(=O)c3cccc4c(-c5ccc(F)c(F)c5)coc34)cc2)CC1 | / | . | . | / | / | /
COCC(=O)N(C)C[C@@H]1Oc2ncc(C#CC(C)(C)O)cc2C(=O)N([C@H](C)CO)C[C@@H]1C | / | / | . | . | / | .
C[C@H](CO)N1C[C@H](C)[C@@H](CN(C)CC2CC2)Oc2cc(-c3ccc(F)cc3)ccc2S1(=O)=O | / | / | . | . | / | .
C[C@H](CO)N1C[C@H](C)[C@@H](CN(C)S(=O)(=O)c2cccs2)Oc2c(NS(C)(=O)=O)cccc2C1=O | / | / | . | . | / | .
C[C@@H]1CN([C@@H](C)CO)S(=O)(=O)c2ccc(-c3ccc(F)cc3)cc2O[C@@H]1CN(C)C | / | / | . | . | / | .
Cc1cccc(-c2nnc(SCC(=O)NC3CCCC3)o2)c1 | . | . | . | . | 85.8 | .
